We go through 29 molecules from ChEMBL document CHEMBL4406825, “Design, synthesis and preliminary bioactivity evaluations of 8-hydroxyquinoline derivatives as matrix metalloproteinase (MMP) inhibitors” (Eur J Med Chem, 2019).

One experiment relates to KG-1. Description: Antiproliferative activity against human KG1 cells assessed as reduction in cell viability incubated for 48 hrs by MTT assay. The experiment is classed as functional, cell-based. As to conditions: KG-1, 48 h. Put shortly: (§1)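 Cells grown in RPMI1640 with 10% FBS at 37°C, 5% CO2; seeded at 4000-5000 cells/well for 8 h, then exposed to a range of compound concentrations for 48 h. MTT added for 4 h, formazan dissolved in DMSO, absorbance at 570 nm; IC50 calculated from inhibition ratios.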

Experiment [1] deals with T1, 72 kDa type IV collagenase (Homo sapiens, UniProt P08253). Description: Inhibition of recombinant human MMP2 using thiopeptide as substrate preincubated for 30 mins followed by substrate addition and measured every mins for 20 min by colorimetric assay.
Target sequence in this assay (P08253 whole entry): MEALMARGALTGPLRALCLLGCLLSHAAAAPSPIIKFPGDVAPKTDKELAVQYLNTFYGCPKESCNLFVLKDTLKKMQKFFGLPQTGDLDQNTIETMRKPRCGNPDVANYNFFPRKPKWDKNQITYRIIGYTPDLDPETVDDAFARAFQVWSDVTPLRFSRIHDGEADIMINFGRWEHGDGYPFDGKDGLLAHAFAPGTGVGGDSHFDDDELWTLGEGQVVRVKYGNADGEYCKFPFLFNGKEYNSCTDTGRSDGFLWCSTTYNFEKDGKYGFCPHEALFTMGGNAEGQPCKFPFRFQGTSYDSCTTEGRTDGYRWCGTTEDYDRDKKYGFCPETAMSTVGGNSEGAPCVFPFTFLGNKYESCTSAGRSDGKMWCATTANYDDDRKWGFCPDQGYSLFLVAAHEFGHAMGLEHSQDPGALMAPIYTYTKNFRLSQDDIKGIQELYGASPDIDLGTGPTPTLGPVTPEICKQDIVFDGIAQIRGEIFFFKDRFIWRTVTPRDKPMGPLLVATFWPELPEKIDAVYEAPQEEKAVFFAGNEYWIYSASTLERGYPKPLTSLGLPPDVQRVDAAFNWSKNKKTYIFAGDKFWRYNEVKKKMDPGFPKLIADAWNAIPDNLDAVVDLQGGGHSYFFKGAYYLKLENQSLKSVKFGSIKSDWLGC
The next experiment relates to K562. Description: Antiproliferative activity against human K562 cells assessed as reduction in cell viability incubated for 48 hrs by MTT assay. Type of experiment: functional, cell-based. As to conditions: K562, 48 h. In short, it runs like this:
as §1
Background: Tetrazolium assays rely on reduction of a dye to a coloured formazan, in cell work by metabolically active cells.

Experiment [2] addresses T2, Matrix metalloproteinase-9 (Homo sapiens, UniProt P14780). Description: Inhibition of recombinant human MMP9 using thiopeptide as substrate preincubated for 30 mins followed by substrate addition and measured every min for 20 mins by colorimetric assay.
The next experiment has as its system HUVEC. Description: Cytotoxicity against HUVEC assessed as reduction in cell viability incubated for 48 hrs by MTT assay. The experiment is classed as cell-based. The following applies: Homo sapiens. In short, it runs like this:
as §1

Experiment [3] addresses T1, 72 kDa type IV collagenase. Description: Inhibition of recombinant human MMP2 at 10 uM using thiopeptide as substrate preincubated for 30 mins followed by substrate addition and measured every min for 20 mins by colorimetric assay relative to control. In short, it runs like this:
(§2)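 Colorimetric kit assay: human recombinant enzyme plus inhibitor in assay buffer for 30 min at 37 °C, then chromogenic MMP substrate added; A412 recorded each minute over 20 min. Enzyme-free blanks and inhibitor-free controls included.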
Target sequence in this assay (P08253 110-660 limits assumed): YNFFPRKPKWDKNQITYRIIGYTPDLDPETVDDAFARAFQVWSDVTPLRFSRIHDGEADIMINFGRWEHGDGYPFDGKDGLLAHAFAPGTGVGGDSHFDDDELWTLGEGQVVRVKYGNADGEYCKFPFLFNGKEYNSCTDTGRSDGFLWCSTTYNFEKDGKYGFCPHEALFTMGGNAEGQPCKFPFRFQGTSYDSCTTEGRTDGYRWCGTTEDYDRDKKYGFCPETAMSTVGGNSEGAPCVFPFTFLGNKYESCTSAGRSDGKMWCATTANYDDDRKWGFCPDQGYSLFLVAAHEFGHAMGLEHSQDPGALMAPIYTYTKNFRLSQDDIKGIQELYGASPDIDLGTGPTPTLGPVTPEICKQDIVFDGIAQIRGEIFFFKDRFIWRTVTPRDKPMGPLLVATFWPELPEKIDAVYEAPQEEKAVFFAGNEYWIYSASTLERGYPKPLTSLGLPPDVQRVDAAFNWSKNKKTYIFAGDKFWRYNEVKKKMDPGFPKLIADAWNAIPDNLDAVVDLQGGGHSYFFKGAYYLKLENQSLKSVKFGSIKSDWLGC

For the next experiment, the system named is HL-60. Description: Antiproliferative activity against human HL60 cells assessed as reduction in cell viability incubated for 48 hrs by MTT assay. Type of experiment: functional, cell-based. As to conditions: HL-60, 48 h. Put shortly: as §1
Another experiment concerns MCF7. Description: Antiproliferative activity against human MCF7 cells assessed as reduction in cell viability incubated for 48 hrs by MTT assay. As to conditions: MCF7, 48 h. The experiment is classed as functional, cell-based. Put shortly:
as §1

Experiment [4] deals with A549. Description: Antiproliferative activity against human A549 cells assessed as reduction in cell viability incubated for 48 hrs by MTT assay. The experiment is classed as functional, cell-based. As to conditions: A549, 48 h. Put shortly: as §1
In the next experiment the test system is PC-3. Description: Antiproliferative activity against human PC3 cells assessed as reduction in cell viability incubated for 48 hrs by MTT assay. As to conditions: PC-3, 48 h. Type of experiment: functional, cell-based. In short, it runs like this:
as §1

The target in experiment [5] is T2, Matrix metalloproteinase-9. Description: Inhibition of recombinant human MMP9 at 10 uM using thiopeptide as substrate preincubated for 30 mins followed by substrate addition and measured every min for 20 mins by colorimetric assay relative to control. In short, it runs like this:
as §2

The subject of experiment [6] is A549. Description: Inhibition of cell invasion in human A549 cells at 1 to 10 uM incubated for 24 hrs by crystal violet staining based matrigel migration assay. The experiment is classed as functional. Put shortly:
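As the migration setup but membrane precoated with matrigel (1:10 diluted) for 2 h at 37°C: A549 pretreated 24 h at 1, 5, 10 µM, 30,000 cells in serum-free medium above, 10% FBS below, 24 h, then fixing, 0.1% crystal violet staining and counting. Three repeats, mean ± SEM.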

The source made the active and inactive calls. The rule behind the calls is not given here. Where only a bound is given, the exact number is not on record here.

T2 sequence (P14780 whole entry): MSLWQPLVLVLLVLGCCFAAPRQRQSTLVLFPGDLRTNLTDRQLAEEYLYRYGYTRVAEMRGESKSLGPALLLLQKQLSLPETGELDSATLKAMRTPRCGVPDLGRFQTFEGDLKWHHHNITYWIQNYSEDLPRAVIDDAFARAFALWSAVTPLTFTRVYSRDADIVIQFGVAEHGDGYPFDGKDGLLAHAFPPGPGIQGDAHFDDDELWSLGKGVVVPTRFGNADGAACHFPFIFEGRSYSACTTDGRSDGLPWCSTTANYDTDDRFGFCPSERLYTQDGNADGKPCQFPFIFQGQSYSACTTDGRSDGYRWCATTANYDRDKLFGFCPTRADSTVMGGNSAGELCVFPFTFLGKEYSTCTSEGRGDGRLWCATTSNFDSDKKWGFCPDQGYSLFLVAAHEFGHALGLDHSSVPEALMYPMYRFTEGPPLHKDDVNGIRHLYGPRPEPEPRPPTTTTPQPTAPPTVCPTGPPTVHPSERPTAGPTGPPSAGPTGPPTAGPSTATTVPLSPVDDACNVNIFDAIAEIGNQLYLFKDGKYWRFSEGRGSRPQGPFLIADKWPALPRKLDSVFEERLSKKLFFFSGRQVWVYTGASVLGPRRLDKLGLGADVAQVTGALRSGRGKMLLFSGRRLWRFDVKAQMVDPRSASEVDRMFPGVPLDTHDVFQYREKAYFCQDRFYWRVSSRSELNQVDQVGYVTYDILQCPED

On to `O=C(CCCCNCc1cc(Cl)c2cccnc2c1O)Nc1ccccc1`, for which the IC50 with KG-1 was 1.6 µM; in experiment [1] it was 3 µM; in the experiment on K562, 2.9 µM; in experiment [2], 3.6 µM; in the experiment with HUVEC it was above 50 µM; in the experiment on HL-60, 1.9 µM. The half-maximal inhibitory concentration (IC50) with MCF7 worked out at 7.4 µM; in the experiment with A549 [4] it was 13 µM; in the experiment on PC-3, 8.4 µM. The inhibition is 100% in experiment [3] and 99.9% in experiment [5].

Consider `CN(CCC(=O)Nc1ccc(O)c2ncccc12)c1ccccc1`, for which the half-maximal inhibitory concentration (IC50) in experiment [1] and in experiment [2] was above 10 µM in each case.

On to `O=C(CCNCc1ccc(O)c2ncccc12)Nc1ccccc1`, for which the IC50 in [1] and in experiment [2] was above 10 µM in each case. In addition, the inhibition in [5] is 9.8%.

Take `Cc1[nH]c2ccccc2c1CCNC(=O)CCNCc1ccc(O)c2ncccc12`: the half-inhibitory concentration (IC50) in experiment [1] and in [2] was above 10 µM in each case. Besides, the inhibition in [3] came to 49.8%; in experiment [5], 11.3%.

Consider `O=C(CCCNCc1ccc(O)c2ncccc12)Nc1ccccc1`, for which the IC50 turned out to be 5.7 µM in experiment [1] and 5.1 µM in experiment [2]. Also, the inhibition in [3] worked out at 54.5%; in [5], 83.9%.

On to `O=C(CCCCNCc1ccc(O)c2ncccc12)Nc1ccccc1`, for which the IC50 in experiment [1] and in experiment [2] was above 10 µM each time. In addition, the inhibition in experiment [5] is 36.5%.

In the case of `CC1(C)SCCN(S(=O)(=O)c2ccc(Oc3ccncc3)cc2)[C@H]1C(=O)NO` [PRINOMASTAT], the IC50 in the experiment with KG-1, in the experiment on K562, in the experiment with HUVEC, with HL-60, in the experiment with MCF7 and in the experiment with A549 [4] was above 500 µM in each case. The 50% inhibitory concentration (IC50) in the experiment with PC-3 was above 500 µM. Also, in the experiment with A549 [6], the inhibition entry is “Active”.

With `O=C(CCCCCCNCc1ccc(O)c2ncccc12)Nc1ccccc1`, the IC50 in experiment [1] and in experiment [2] was above 10 µM in each case. The figures for the inhibition in experiment [3] and in experiment [5] were 53.8% and 28.8%, respectively.

Consider `Cc1nc2ccccc2n1CCCC(=O)Nc1ccc(O)c2ncccc12`, for which the IC50 in experiment [1] and in [2] was above 10 µM throughout. The inhibition in [3] is 46.9%.

Consider `Cc1[nH]c2ccccc2c1CCNC(=O)CCCCNCc1cc(Cl)c2cccnc2c1O`, for which the results for the IC50 in experiment [1] and in experiment [2] were 7.6 µM and 3.1 µM, respectively. Moreover, the inhibition was 67.8% in experiment [3] and 100% in experiment [5].

In the case of `O=C(CCCNCc1cc(Cl)c2cccnc2c1O)Nc1ccccc1`, the IC50 is 1.6 µM in the experiment with KG-1; 3.8 µM in experiment [1]; 1.9 µM in the experiment with K562; 3.2 µM in [2]; above 50 µM with HUVEC; 1.9 µM in the experiment with HL-60. The IC50 with MCF7 stood at 9 µM; in the experiment with A549 [4] it was 17 µM; with PC-3, 7.7 µM. Also, the inhibition in experiment [3] and in [5] was 100% each time.

Take `Cc1nc2ccccc2n1CCC(=O)Nc1ccc(O)c2ncccc12`: the 50% inhibitory concentration (IC50) in [1] and in experiment [2] was above 10 µM throughout.

Regarding `O=C(CCN1C(=O)c2ccccc2S1(=O)=O)Nc1ccc(O)c2ncccc12`, the 50% inhibitory concentration (IC50) in [1] and in experiment [2] was above 10 µM each time.

Regarding `Cc1nc2ccccc2n1CCCCC(=O)Nc1ccc(O)c2ncccc12`, the IC50 in [1] and in experiment [2] was above 10 µM throughout.

Take `CN(CCCC(=O)Nc1ccc(O)c2ncccc12)c1ccccc1`: the IC50 in [1] and in [2] was above 10 µM in each case.

Take `O=C(CCCCCN1C(=O)c2ccccc2S1(=O)=O)Nc1ccc(O)c2ncccc12`: the half-maximal inhibitory concentration (IC50) in experiment [1] and in experiment [2] was above 10 µM throughout. In addition, in experiment [5], the inhibition came out at 24.3%.

`Cc1[nH]c2ccccc2c1CCNC(=O)CCNCc1cc(Cl)c2cccnc2c1O`: the IC50 in [1] and in experiment [2] was above 10 µM throughout. Also, the inhibition in experiment [5] worked out at 73.9%.

As for `O=C(CNCc1ccc(O)c2ncccc12)Nc1ccccc1`, the half-inhibitory concentration (IC50) in experiment [1] and in [2] was above 10 µM throughout. Further, the inhibition in experiment [5] was found to be 42.9%.

Consider `O=C(CCCCCNCc1ccc(O)c2ncccc12)Nc1ccccc1`, for which the IC50 in [1] was determined as 8.8 µM; in [2] it was 6 µM. The inhibition in experiment [3] was found to be 56%; in experiment [5] it was 55%.

As for `COc1ccc(S(=O)(=O)N(CC(=O)NO)CC(C)C)cc1`, the IC50 is 52 µM in the experiment on KG-1; 0.0091 µM in experiment [1]; 143 µM with K562; 0.0088 µM in [2]; above 250 µM in the experiment with HUVEC; 29 µM in the experiment with HL-60. For the same molecule, the half-inhibitory concentration (IC50) in the experiment with MCF7 was found to be 187 µM; in the experiment with A549 [4] it was 96 µM; in the experiment on PC-3, 52 µM. In addition, in the experiment on A549 [6], the inhibition entry was “Active”.

For the molecule `Cc1[nH]c2ccccc2c1CCNC(=O)CNCc1cc(Cl)c2cccnc2c1O`, the IC50 is 8.8 µM in [1] and above 10 µM in experiment [2]. The inhibition in experiment [3] amounted to 59.5%; in experiment [5], 35.2%.

With `O=C(CCCCN1C(=O)c2ccccc2S1(=O)=O)Nc1ccc(O)c2ncccc12`, the half-inhibitory concentration (IC50) in experiment [1] and in experiment [2] was above 10 µM in each case.

With `Cc1nc2ccccc2n1CCCCCC(=O)Nc1ccc(O)c2ncccc12`, the concentration for half-maximal inhibition (IC50) in [1] and in [2] was above 10 µM each time. Moreover, the inhibition in experiment [3] was found to be 38.9%.

Consider `O=C(CCNCc1cc(Cl)c2cccnc2c1O)Nc1ccccc1`, for which the IC50 in the experiment with KG-1 is 1.1 µM; in experiment [1], 3.3 µM; with K562 it was 1.7 µM; in experiment [2], 3.5 µM; in the experiment with HUVEC, above 50 µM; in the experiment on HL-60, 1.3 µM. Further, the IC50 in the experiment on MCF7 was determined as 13 µM; in the experiment on A549 [4], 9.7 µM; in the experiment on PC-3 it was 1.9 µM. Further, the inhibition in [3] is 100%; in experiment [5], 98.9%.

With `O=C(CCCN1C(=O)c2ccccc2S1(=O)=O)Nc1ccc(O)c2ncccc12`, the IC50 in experiment [1] and in experiment [2] was above 10 µM throughout. For the same molecule, in experiment [3], the inhibition came to 50.1%.

Consider `Cc1[nH]c2ccccc2c1CCNC(=O)CCCNCc1ccc(O)c2ncccc12`, for which the concentration for half-maximal inhibition (IC50) in experiment [1] and in experiment [2] was above 10 µM throughout. Further, the inhibition in experiment [3] came to 44.8%; in [5] it was 12.3%.

Consider `O=C(CNCc1cc(Cl)c2cccnc2c1O)Nc1ccccc1`, for which the IC50 with KG-1 is 2.3 µM; in experiment [1], 3.2 µM; with K562, 2.9 µM; in experiment [2] it was 2.1 µM; with HUVEC, above 50 µM; in the experiment on HL-60, above 5 µM. Also, the IC50 is 13 µM in the experiment on MCF7, 7.4 µM with A549 [4] and 10 µM with PC-3. Besides, the inhibition in experiment [3] was found to be 95.8%; in experiment [5] it was 78.8%.

With `Cc1[nH]c2ccccc2c1CCNC(=O)CCCCCNCc1cc(Cl)c2cccnc2c1O`, the concentration for half-maximal inhibition (IC50) in the experiment on KG-1 is 4.7 µM; in experiment [1], 3.6 µM; with K562 it was 4.2 µM; in experiment [2] it was 1.7 µM; in the experiment on HUVEC it was above 50 µM; in the experiment on HL-60 it was 2.6 µM. In addition, the results for the IC50 in the experiment with MCF7, in the experiment on A549 [4] and in the experiment on PC-3 were 12 µM, above 25 µM and above 25 µM, respectively. In addition, the inhibition in experiment [3] worked out at 100%; in experiment [5], 77.1%.

On to `Cc1[nH]c2ccccc2c1CCNC(=O)CCCCNCc1ccc(O)c2ncccc12`, for which the IC50 is 8.8 µM in experiment [1] and 5.3 µM in experiment [2]. The figures for the inhibition in experiment [3] and in experiment [5] were 61% and 67.8%, respectively.

For orientation: IC50 means the concentration at which inhibition is half-maximal. The term inhibition denotes the percentage by which the read-out fell short of the control.
